{"source": "ChEMBL document CHEMBL1153008", "about": "“Synthesis and antitubercular activity of novel 4-substituted imidazolyl-2,6-dimethyl-N3,N5-bisaryl-1,4-dihydropyridine-3,5-dicarboxamides” (2009)", "type_in_all_cases": "functional", "key": {"[1]": {"test_system": "Mycobacterium tuberculosis", "experiment": "Antitubercular activity against Mycobacterium tuberculosis H37Rv ATCC 27294 after 21 days by agar proportion method", "conditions": "H37Rv ATCC 27294, 504 h", "how_it_was_run": "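Agar proportion method on Middlebrook 7H10 tubes against rifampicin/isoniazid-susceptible H37Rv. Inoculum: 4–7 day 7H9 broth culture at 37 °C, adjusted to McFarland no. 1, then diluted 10^-2 and 10^-4; 0.1 mL per tube. Incubated 21 days at 37 °C under 5–7% CO2. Colonies counted and compared with drug-free control. Two independent measurements.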"}, "Jurkat": {"test_system": "Jurkat", "experiment": "Cytotoxicity against human Jurkat cells by MTT assay"}, "Raji": {"test_system": "Raji", "experiment": "Cytotoxicity against human Raji cells by MTT assay"}, "[2]": {"experiment": "Cytotoxicity against human Kga1 cells by MTT assay"}, "HeLa": {"test_system": "HeLa", "experiment": "Cytotoxicity against human HeLa cells by MTT assay"}}, "data": [{"smiles": "CSc1ncc(C2C(C(=O)Nc3cccc(Cl)c3)=C(C)NC(C)=C2C(=O)Nc2cccc(Cl)c2)n1Nc1ccccc1", "values": [{"measurement": "MIC", "setting": "[1]", "result": "> 16", "unit": "µg/mL"}]}, {"smiles": "CO[C@H]1/C=C/O[C@@]2(C)Oc3c(C)c(O)c4c(O)c(c(/C=N/N5CCN(C)CC5)c(O)c4c3C2=O)NC(=O)/C(C)=C\\C=C\\[C@H](C)[C@H](O)[C@@H](C)[C@@H](O)[C@@H](C)[C@H](OC(C)=O)[C@@H]1C", "note": "[RIFAMPIN]", "values": [{"measurement": "MIC", "setting": "[1]", "result": 1, "unit": "µg/mL"}]}, {"smiles": "COc1cccc2c1C(=O)c1c(O)c3c(c(O)c1C2=O)C[C@@](O)(C(=O)CO)C[C@@H]3O[C@H]1C[C@H](N)[C@H](O)[C@H](C)O1", "note": "[DOXORUBICIN]", "values": [{"measurement": "IC30", "setting": "Jurkat", "result": 2.13, "unit": "µg/mL"}, {"measurement": "IC30", "setting": "Raji", "result": 1.51, "unit": "µg/mL"}]}, {"smiles": "CSc1ncc(C2C(C(=O)Nc3ccccn3)=C(C)NC(C)=C2C(=O)Nc2ccccn2)n1Nc1ccccc1", "values": [{"measurement": "IC30", "setting": "Jurkat", "result": 13.5, "unit": "µg/mL"}, {"measurement": "IC30", "setting": "[2]", "result": "> 100", "unit": "µg/mL"}, {"measurement": "IC30", "setting": "HeLa", "result": 67.6, "unit": "µg/mL"}, {"measurement": "MIC", "setting": "[1]", "result": "> 16", "unit": "µg/mL"}, {"measurement": "IC30", "setting": "Raji", "result": "> 100", "unit": "µg/mL"}]}, {"smiles": "CSc1ncc(C2C(C(=O)Nc3ccc(Cl)cc3)=C(C)NC(C)=C2C(=O)Nc2ccc(Cl)cc2)n1Nc1ccccc1", "values": [{"measurement": "MIC", "setting": "[1]", "result": "> 16", "unit": "µg/mL"}]}, {"smiles": "CSc1ncc(C2C(C(=O)Nc3ccccc3Cl)=C(C)NC(C)=C2C(=O)Nc2ccccc2Cl)n1Nc1ccccc1", "values": [{"measurement": "IC30", "setting": "Jurkat", "result": 7.76, "unit": "µg/mL"}, {"measurement": "IC30", "setting": "[2]", "result": "> 100", "unit": "µg/mL"}, {"measurement": "IC30", "setting": "HeLa", "result": "> 100", "unit": "µg/mL"}, {"measurement": "MIC", "setting": "[1]", "result": "> 16", "unit": "µg/mL"}, {"measurement": "IC30", "setting": "Raji", "result": 43.6, "unit": "µg/mL"}]}, {"smiles": "CSc1ncc(C2C(C(=O)Nc3cccnc3)=C(C)NC(C)=C2C(=O)Nc2cccnc2)n1Nc1ccccc1", "values": [{"measurement": "MIC", "setting": "[1]", "result": "> 16", "unit": "µg/mL"}]}, {"smiles": "CSc1ncc(C2C(C(=O)Nc3cccc(Cl)c3)=C(C)NC(C)=C2C(=O)Nc2cccc(Cl)c2)n1Cc1ccccc1", "values": [{"measurement": "IC30", "setting": "Jurkat", "result": 47.9, "unit": "µg/mL"}, {"measurement": "IC30", "setting": "[2]", "result": 26.3, "unit": "µg/mL"}, {"measurement": "IC30", "setting": "HeLa", "result": "> 100", "unit": "µg/mL"}, {"measurement": "IC30", "setting": "Raji", "result": 69.2, "unit": "µg/mL"}]}, {"smiles": "CSc1ncc(C2C(C(=O)Nc3cccnc3)=C(C)NC(C)=C2C(=O)Nc2cccnc2)n1Cc1ccccc1", "values": [{"measurement": "IC30", "setting": "Jurkat", "result": 37.1, "unit": "µg/mL"}, {"measurement": "IC30", "setting": "[2]", "result": 27.5, "unit": "µg/mL"}, {"measurement": "IC30", "setting": "HeLa", "result": 91.2, "unit": "µg/mL"}, {"measurement": "IC30", "setting": "Raji", "result": 75.8, "unit": "µg/mL"}]}, {"smiles": "CSc1ncc(C2C(C(=O)Nc3ccc(Br)cc3)=C(C)NC(C)=C2C(=O)Nc2ccc(Br)cc2)n1Nc1ccccc1", "values": [{"measurement": "MIC", "setting": "[1]", "result": "> 16", "unit": "µg/mL"}]}, {"smiles": "CSc1ncc(C2C(C(=O)Nc3ccc(Cl)cc3)=C(C)NC(C)=C2C(=O)Nc2ccc(Cl)cc2)n1Cc1ccccc1", "values": [{"measurement": "IC30", "setting": "Jurkat", "result": 12.3, "unit": "µg/mL"}, {"measurement": "IC30", "setting": "[2]", "result": 58.9, "unit": "µg/mL"}, {"measurement": "IC30", "setting": "HeLa", "result": "> 100", "unit": "µg/mL"}, {"measurement": "IC30", "setting": "Raji", "result": 85.1, "unit": "µg/mL"}]}, {"smiles": "NNC(=O)c1ccncc1", "note": "[ISONIAZID]", "values": [{"measurement": "MIC", "setting": "[1]", "result": 0.2, "unit": "µg/mL"}]}, {"smiles": "CSc1ncc(C2C(C(=O)Nc3ccccn3)=C(C)NC(C)=C2C(=O)Nc2ccccn2)n1Cc1ccccc1", "values": [{"measurement": "IC30", "setting": "Jurkat", "result": 43.6, "unit": "µg/mL"}, {"measurement": "IC30", "setting": "[2]", "result": 19.1, "unit": "µg/mL"}, {"measurement": "IC30", "setting": "HeLa", "result": "> 100", "unit": "µg/mL"}, {"measurement": "IC30", "setting": "Raji", "result": 60.2, "unit": "µg/mL"}]}]}
